Drawing on ChEMBL document CHEMBL1143400, “A diarylquinoline drug active on the ATP synthase of Mycobacterium tuberculosis” (Science, 2005), this text covers log10cfu, Activity and Drug uptake for four molecules.

The test system of data set [1] is Mycobacterium tuberculosis. Kind of data set: Antimycobacterial activity against Mycobacterium tuberculosis H37Rv infected Swiss mouse assessed as reduction of bacterial count in lungs at 50 mg/kg 5 times weekly for 4 weeks. The format is functional. A digest of the protocol:
(§1)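 Nonestablished infection model in mice. Oral dosing began the day after inoculation, given 5 times per week for 4 weeks; one 12.5 mg/kg group was dosed once weekly. Mice were killed on day 28 and lung and spleen CFU counted, with untreated controls taken at day 1. Means ± SD; pairwise comparisons by Bonferroni's method.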

Data set [2] deals with Mycobacterium tuberculosis. Kind of data set: Antimycobacterial activity against Mycobacterium tuberculosis H37Rv infected Swiss mouse assessed as spleen weight at 50 mg/kg 5 times weekly for 4 weeks. In kind it is functional.
The test system of data set [3] is Mycobacterium tuberculosis. The data set is described as follows: Antimycobacterial activity against Mycobacterium tuberculosis H37Rv infected Swiss mouse assessed as reduction of bacterial count in lungs at 75 mg/kg 5 times weekly for 4 weeks. The format is functional. In outline:
as §1

For data set [4], the system named is Mus musculus. The data set is described as follows: Toxicity in Mycobacterium tuberculosis H37Rv infected Swiss mouse at 25 mg/kg 5 times weekly for 4 weeks. The format is organism-based. Details: dose 25 mg/kg. The following applies: in vivo, 672 h.
Data set [5] relates to Mus musculus. Kind of data set: Toxicity in Mycobacterium tuberculosis H37Rv infected Swiss mouse at 100 mg/kg 5 times weekly for 4 weeks. Details: dose 100 mg/kg. The note with it: in vivo, 672 h. The format is organism-based.
The subject of data set [6] is Mycobacterium tuberculosis. Kind of data set: Antimycobacterial activity against Mycobacterium tuberculosis H37Rv infected Swiss mouse assessed as spleen weight at 75 mg/kg 5 times weekly for 4 weeks. In kind it is functional.
Data set [7] concerns Mycobacterium tuberculosis. The data set is described as follows: Antimycobacterial activity against Mycobacterium tuberculosis H37Rv infected Swiss mouse assessed as reduction of bacterial count in spleen at 75 mg/kg 5 times weekly for 4 weeks. The format is functional. A digest of the protocol:
as §1

For data set [8], the system named is Mycobacterium tuberculosis. Kind of data set: Antimycobacterial activity against Mycobacterium tuberculosis H37Rv infected Swiss mouse assessed as reduction of bacterial count in spleen at 100 mg/kg 5 times weekly for 4 weeks. The format is functional. In outline: as §1
The test system of data set [9] is Mycobacterium tuberculosis. Kind of data set: Antimycobacterial activity against Mycobacterium tuberculosis H37Rv infected Swiss mouse assessed as spleen weight at 100 mg/kg 5 times weekly for 4 weeks. In kind it is functional.
Data set [10] relates to Mycobacterium tuberculosis. Kind of data set: Antimycobacterial activity against Mycobacterium tuberculosis H37Rv infected Swiss mouse assessed as reduction of bacterial count in lungs at 100 mg/kg 5 times weekly for 4 weeks. In kind it is functional. In outline: as §1
For data set [11], the system named is Mycobacterium tuberculosis. The data set is described as follows: Antimycobacterial activity against Mycobacterium tuberculosis H37Rv infected Swiss mouse assessed as reduction of bacterial count in spleen at 50 mg/kg 5 times weekly for 4 weeks. In kind it is functional. In outline:
as §1

Data set [12] has as its system Mus musculus. Kind of data set: Toxicity in Mycobacterium tuberculosis H37Rv infected Swiss mouse at 75 mg/kg 5 times weekly for 4 weeks. In kind it is organism-based. On the set-up: dose 75 mg/kg. The note with it: in vivo, 672 h.
The test system of data set [13] is Mus musculus. The data set is described as follows: Toxicity in Mycobacterium tuberculosis H37Rv infected Swiss mouse at 12.5 mg/kg 5 times weekly for 4 weeks. In kind it is organism-based. On the set-up: dose 12.5 mg/kg. The note with it: in vivo, 672 h.
For data set [14], the system named is Mus musculus. The data set is described as follows: Toxicity in Mycobacterium tuberculosis H37Rv infected Swiss mouse at 50 mg/kg 5 times weekly for 4 weeks. The format is organism-based. Details: dose 50 mg/kg. The note with it: in vivo, 672 h.
The test system of data set [15] is Mycobacterium tuberculosis. The data set is described as follows: Antimycobacterial activity against Mycobacterium tuberculosis H37Rv infected Swiss mouse assessed as reduction of bacterial count in lungs at 10 mg/kg after 12 days infection weekly 5 times for 1 month. The format is functional. A digest of the protocol: (§2)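 Established infection model in mice. Treatment started 12 to 14 days after inoculation, given 5 times per week. Mice were killed on day 12 just before treatment, on day 42 (1 month of therapy) and on day 70 (2 months), and lung CFU counted. Means ± SD; pairwise comparisons by Bonferroni's method.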

In data set [16] the test system is Mycobacterium tuberculosis. The data set is described as follows: Antimycobacterial activity against Mycobacterium tuberculosis H37Rv infected Swiss mouse assessed as spleen weight at 10 mg/kg after 12 days infection weekly 5 times for 1 month. In kind it is functional.
The next data set relates to Plasma. Kind of data set: Drug level in human plasma. In kind it is ADME, cell-free.
Data set [17] has as its system Mycobacterium tuberculosis. Kind of data set: Antimycobacterial activity against Mycobacterium tuberculosis H37Rv infected Swiss mouse assessed as spleen weight at 10 mg/kg after 12 days of infection weekly 5 times for 8 weeks. In kind it is functional.
Data set [18] concerns Mycobacterium tuberculosis. The data set is described as follows: Antimycobacterial activity against Mycobacterium tuberculosis H37Rv infected Swiss mouse assessed as reduction of bacterial count in spleen at 10 mg/kg after 12 days infection weekly 5 times for 1 month. In kind it is functional.
For data set [19], the system named is Mycobacterium tuberculosis. The data set is described as follows: Antimycobacterial activity against Mycobacterium tuberculosis H37Rv infected Swiss mouse assessed as reduction of bacterial count in lungs at 10 mg/kg after 12 days of infection weekly 5 times for 8 weeks. In kind it is functional. In outline: as §2
The test system of data set [20] is Mycobacterium tuberculosis. The data set is described as follows: Antimycobacterial activity against Mycobacterium tuberculosis H37Rv infected Swiss mouse assessed as reduction of bacterial count in lungs at 25 mg/kg 5 times weekly for 4 weeks. In kind it is functional. A digest of the protocol:
as §1

The test system of data set [21] is Mycobacterium tuberculosis. Kind of data set: Antimycobacterial activity against Mycobacterium tuberculosis H37Rv infected Swiss mouse assessed as spleen weight at 25 mg/kg 5 times weekly for 4 weeks. The format is functional.
Data set [22] has as its system Mycobacterium tuberculosis. Kind of data set: Antimycobacterial activity against Mycobacterium tuberculosis H37Rv infected Swiss mouse assessed as reduction of bacterial count in spleen at 25 mg/kg 5 times weekly for 4 weeks. The format is functional. A digest of the protocol: as §1

A value given as a limit tells only on which side of the number the result lay.

As for `COc1nc2ccc(Br)cc2cc1[C@@H](c1ccccc1)[C@@](O)(CCN(C)C)c1ccccc1`, the log10cfu in data set [1] worked out at 6.4; in data set [3] it was 6.03; in data set [7] it was 5.72; in data set [8] it was 5.68; in [10], 6.1; in data set [11], 5.78. In addition, the Activity in data set [2] was 410 mg; in the data set with Mus musculus [4] it was “Non-toxic”; with Mus musculus [5], “Non-toxic”; in data set [6], 390 mg; in data set [9], 424 mg; in the data set with Mus musculus [12], “Non-toxic”. The Activity entry in the data set with Mus musculus [13] and in the data set on Mus musculus [14] was “Non-toxic” in each case.

On to `COc1nc2ccc(Br)cc2cc1[C@@H](c1ccccc1)[C@@](O)(CCN(C)C)c1cccc(F)c1`, for which the log10cfu in [1] was 5.2; in data set [3] it was 4.32; in data set [7], 4.04; in data set [8], 3.63; in data set [10] it was 3.63; in data set [11] it was 4.68. The Activity stood at 278 mg in data set [2], 197 mg in data set [6] and 206 mg in data set [9].

Regarding `CO[C@H]1/C=C/O[C@@]2(C)Oc3c(C)c(O)c4c(O)c(c(/C=N/N5CCN(C)CC5)c(O)c4c3C2=O)NC(=O)/C(C)=C\C=C\[C@H](C)[C@H](O)[C@@H](C)[C@@H](O)[C@@H](C)[C@H](OC(C)=O)[C@@H]1C` [RIFAMPIN], the log10cfu is given as 4.05 in [15], 4.72 in data set [18] and 1.89 in data set [19]. Further, the Activity in data set [16] is given as 466 mg; in data set [17], 391 mg. The Drug uptake in the data set with Plasma was less than 0.001 µg/mL.

For `NNC(=O)c1ccncc1` [ISONIAZID], the log10cfu in data set [20] is recorded as 1.75 mg; in [22], 3.05 mg. In addition, the Activity in [21] is recorded as 185 mg.
